We go through eleven compounds from ChEMBL document CHEMBL1135374, “New series of aryloxypropanolamines with both human beta(3)-adrenoceptor agonistic activity and free radical scavenging properties” (2002).

Assay [1] is filed under the species Bos taurus. Briefly: Oxidation was assessed indirectly by measuring bovine serum albumin thiol protection by using Ellman''s test at 500 uM. It is filed as functional. The method in brief:
(§1)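 Hydroxyl radicals from Fenton reaction (Fe2+/H2O2) oxidize BSA. Remaining thiols measured by Ellman's test. Compound present at the stated concentration. Reported as % protection relative to Trolox. Mean ± SEM of three experiments, ANOVA (p < 0.05).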
For orientation: DTNB colorimetry detects thiols as they appear.

The species entered for assay [2] is Bos taurus. Nature of the assay: Oxidation was assessed indirectly by measuring bovine serum albumin(BSA) thiol protection from the formation of thiobarbituric acid reactive substances (TBARs) by TBARs test at 500 uM. The format is functional.
The species named for assay [3] is Bos taurus. Nature of the assay: Oxidation was assessed indirectly by measuring bovine serum albumin(BSA) thiol protection from the formation of thiobarbituric acid reactive substances (TBARs) by TBARs test at 100 uM. The format is functional.
The species named for assay [4] is Bos taurus. Briefly: Oxidation was assessed indirectly by measuring bovine serum albumin (BSA) thiol protection from the formation of thiobarbituric acid reactive substances (TBARs) by TBARs test at 10 uM. The format is functional.
The species entered for assay [5] is Bos taurus. Briefly: Oxidation was assessed indirectly by measuring bovine serum albumin thiol protection by using Ellman''s test at 1 mM. It is filed as functional. The method in brief:
as §1

In assay [6] the target is Beta-3 adrenergic receptor (Homo sapiens) (UniProt P13945). Briefly: Beta adrenergic activity as cAMP production in human Beta3 adrenergic receptor expressing COS-7 cells with propranolol. The format is functional, cell-based. The procedure, abridged:
(§2)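 COS-7 cells in DMEM/10% FBS at 37 °C, 5% CO2, lipofected with human β3-receptor plasmid at 70-80% confluence, then grown 24 h. Cells preincubated 30 min at 37 °C in serum-free DMEM/25 mM HEPES pH 7.5, then exposed 20 min to 10 μM compound with 0.24 mM IBMX, with or without 0.1 μM propranolol. cAMP in TCA extract measured by RIA, expressed as pmol/min/well.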
A general note: Cyclic AMP is a second messenger, typically raised through Gs and lowered through Gi signalling.

The target is the same in assay [7]. Briefly: Beta adrenergic activity was determined by measuring cAMP production on human Beta3 adrenergic transfected COS-7 cells. It is filed as functional, cell-based. The method in brief: as §2
Assay [8] deals with COS-7. Briefly: CyclicAMP production in untransfected COS-7 cell control. The format is functional. The method in brief: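 Non-transfected COS-7 cells grown in DMEM/10% FBS at 37 °C, 5% CO2. Preincubated 30 min at 37 °C in serum-free DMEM/25 mM HEPES pH 7.5, then given 10 μM compound plus 0.24 mM IBMX and 0.1 μM propranolol for 20 min. cAMP in cold 5% TCA extract quantified by RIA, pmol/min/well.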

Assay [9] is filed under the species Bos taurus. Briefly: Oxidation was assessed indirectly by measuring bovine serum albumin (BSA) thiol protection from the formation of thiobarbituric acid reactive substances (TBARs) by TBARs test at 100 uM. It is filed as functional.
Assay [10] is filed under the species Bos taurus. Nature of the assay: Oxidation was assessed indirectly by measuring bovine serum albumin (BSA) thiol protection from the formation of thiobarbituric acid reactive substances (TBARs) by TBARs test at 500 uM. It is filed as functional. The procedure, abridged: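 Plasma lipid peroxidation induced by Fenton-generated hydroxyl radicals (Fe2+/H2O2), with compound at the stated concentration. Thiobarbituric acid reactive substances quantified. Expressed as % protection relative to Trolox. Mean ± SEM, three experiments, ANOVA (p < 0.05).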

The species named for assay [11] is Bos taurus. Briefly: Oxidation was assessed indirectly by measuring bovine serum albumin(BSA) thiol protection from the formation of thiobarbituric acid reactive substances (TBARs) by TBARs test at 10 uM. It is filed as functional.
The species named for assay [12] is Bos taurus. Briefly: Oxidation was assessed indirectly by measuring bovine serum albumin (BSA) thiol protection by using Ellman''s test at 500 uM. The format is functional. The procedure, abridged: as §1
Assay [13] is filed under the species Bos taurus. Nature of the assay: Oxidation was assessed indirectly by measuring bovine serum albumin (BSA) thiol protection by using Ellman''s test at 1 mM. It is filed as functional. The method in brief: as §1

Beta-3 adrenergic receptor (Homo sapiens), sequence (P13945 whole entry, looked up): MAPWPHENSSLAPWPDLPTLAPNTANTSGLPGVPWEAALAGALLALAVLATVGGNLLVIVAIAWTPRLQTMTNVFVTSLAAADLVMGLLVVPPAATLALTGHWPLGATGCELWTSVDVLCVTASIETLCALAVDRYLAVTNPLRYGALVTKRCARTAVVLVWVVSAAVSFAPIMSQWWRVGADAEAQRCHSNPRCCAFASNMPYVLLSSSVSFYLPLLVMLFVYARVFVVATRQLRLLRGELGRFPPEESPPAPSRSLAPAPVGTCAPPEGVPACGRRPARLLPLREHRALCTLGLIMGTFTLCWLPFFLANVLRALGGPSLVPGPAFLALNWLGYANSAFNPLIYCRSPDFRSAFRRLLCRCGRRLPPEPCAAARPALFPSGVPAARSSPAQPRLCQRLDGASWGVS

`COc1ccccc1OCCNCC(O)COc1cccc2[nH]c3ccccc3c12` (stereo not given) [CARVEDILOL]: the Protection in assay [1] is 20%; in assay [2], 6.2%; in assay [3] it was -0.6%; in [4] it was 1%; in assay [5] it was -88.6%.
On to `CC(C)(C)c1cc(CCCOc2ccc(NCC(O)COc3ccc4cccnc4c3)cc2)cc(C(C)(C)C)c1O` (stereo not given), for which the results for the cAMP production (pM min-1 well-1) in assay [6] and in assay [7] were 21.4 and 97.4, respectively. The same compound registered a cAMP production in assay [8] of 23.3 pmol/min/well.
In turn, `CC(C)(C)c1cc(CCCOc2ccc(NCC(O)COc3ccc4ccncc4c3)cc2)cc(C(C)(C)C)c1O` (stereo not given) gave a cAMP production (pM min-1 well-1) in assay [6] of 23.9. Further, in assay [8], the cAMP production was 26.9 pmol/min/well.
On to `Cc1c(C)c2c(c(C)c1O)CCC(C)(COc1ccc(NCC(O)COc3cccc4[nH]c5ncccc5c34)cc1)O2` (stereo not given), for which the Protection worked out at 53.6% in assay [9], 75.5% in [10] and 44.3% in [4].
In turn, `Cc1c(C)c2c(c(C)c1O)CCC(C)(COc1ccc(NCC(O)COc3cccc4[nH]c5ccccc5c34)cc1)O2` (stereo not given) displayed a cAMP production (pM min-1 well-1) in assay [6] of 22.3. The cAMP production in assay [8] was found to be 31.5 pmol/min/well.
Regarding `Cc1c(C)c2c(c(C)c1O)CCC(C)(COc1ccc(NCC(O)COc3cccc4ncccc34)cc1)O2` (stereo not given), the cAMP production (pM min-1 well-1) in [6] is 28.6; in [7], 103. Moreover, the Protection in [1] was 49.2%; in assay [11], 37.8%; in [2], 78.2%; in [3] it was 64.6%; in assay [5], 82.9%. For the same compound, the cAMP production in assay [8] turned out to be 26.8 pmol/min/well.
Regarding `CC(C)(C)c1cc(CCCOc2ccc(NCC(O)COc3cccc4cnccc34)cc2)cc(C(C)(C)C)c1O` (stereo not given), the cAMP production (pM min-1 well-1) in [6] stood at 76.3; in [7], 130. Moreover, the Protection stood at 32.8% in [9], 49.3% in assay [10] and 43.6% in assay [4]. The same compound returned a cAMP production in [8] of 24.9 pmol/min/well.
`Cc1c(C)c2c(c(C)c1O)CCC(C)(COc1ccc(NCC(O)COc3ccc4ccncc4c3)cc1)O2` (stereo not given) displayed a cAMP production (pM min-1 well-1) in [6] of 33.2. The compound also had a cAMP production in assay [8] of 33 pmol/min/well.
Take `Cc1c(C)c2c(c(C)c1O)CCC(C)(COc1ccc(NCC(O)COc3cccc4cnccc34)cc1)O2` (stereo not given): the cAMP production (pM min-1 well-1) in assay [6] worked out at 41.6; in assay [7] it was 142. Further, the Protection amounted to 54.8% in assay [1]; 49.3% in assay [9]; 94.4% in assay [10]; 39.4% in assay [4]; 115.2% in assay [5]. Moreover, the cAMP production in assay [8] was 28.7 pmol/min/well.
For the compound `Cc1c(C)c2c(c(C)c1O)CCC(C)(C(=O)O)O2` (stereo not given) [TROLOX], the Protection in assay [1] is reported as 31.4%; in [2], 64.8%; in [3] it was 7.6%; in [4] it was -21.4%; in assay [5], 75.2%.
`CC(C)(C)c1cc(CCCOc2ccc(NCC(O)COc3cccc4ncccc34)cc2)cc(C(C)(C)C)c1O` (stereo not given): the Protection in [9] is 33.3%; in assay [12], 47.3%; in assay [10], 50.4%; in [4], 30.3%; in assay [13], 120.3%. Further, the cAMP production in assay [8] worked out at 21.6 pmol/min/well.
